Source: PubChem BioAssay
Sampled rows, rich in hits. Any-hit rate of the full collection: about 4.1%.
Dynein transport = dynein cargo transport inhibition; AID 1381; 220,000 compounds, 0.47% hits; 3617.4 mouse cells, GR-EGFP nuclear translocation imaging; test concentration mostly 20 µM; stimulated with dexamethasone, 1 µM; hits give low values; z-score, hits read low;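 active means plate z-score of nuclear minus cytoplasmic receptor signal below a set negative limit, without overly bright fluorescence or cell loss, cut at about -3.5 in these data, passing the limit was not always enough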;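 further: z-score of nuclear minus cytoplasmic ring GR-EGFP intensity difference per well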
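Buffer or medium: tet-free medium with charcoal-stripped serum / Also added: dexamethasone agonist, 1.0 µM final, for 30 min / Timing: induction 48 h, compound 1 h, agonist 30 min / Measured by: high-content fluorescence imaging after fixation / Read-out: nuclear-to-cytoplasmic GR-EGFP distribution per well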
Redox H2O2 prof = compounds producing H2O2 with reducing agent – biochemical, NIH compound library profiling, artefact control for MLSCN library redox annotation, primary screen | 200,000 compounds, 0.03% hits | activation, % at 10 µM | DTT-dependent redox cycling H2O2, phenol red/HRP absorbance; 100% = 100 µM peroxide control, 0% = buffer | AID 878;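 active means activation of at least 50% relative to the plate's high and low controls in the primary single-dose screen; inactive means activation below 50%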;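 further: compound incubated with DTT at 0.8 mM final as the reducing agent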
Autophagy HCS = alters autophagy in cells. MEF GFP-LC3 puncta imaging; test concentration mostly 10 µM. calls only at 10 µM (by protocol). 190,000 compounds, 0.98% hits. AID 463193;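 active means percentage of spot-positive cells more than 3 SD above its plate mean, without a fluorescence outlier flag or 80% toxicity; inconclusive means no clear call, values can overlap the other calls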;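 further: spot-positive cell cutoff set from DMSO-treated cells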
ROMK primary = human ROMK K+ channel modulation, primary screen; Tet-inducible ROMK, thallium flux fluorescence; actives lie on both sides; B-score at 10 µM; 130,000 compounds, 2% hits; AID 1918;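 active means signal ratio slope over the read window, or its plate-corrected B-score, at least 3 SD from the plate mean, either direction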;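 further: B-score of the F/F0 ratio slope over 7 to 12 s after thallium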
Cl transport mod = KCC2 (human) Cl- transport modulation; Q9H2X9; KCC2 cells, thallium flux FluoZin-2 fluorescence; B-score of Tl+ flux slope (higher = more flux/activation; lower = inhibition) at 10 µM; 190,000 compounds, 2.2% hits;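 active means thallium flux slope and its plate-corrected score both differing from the plate sample mean at a set confidence after two filtering rounds, in either direction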;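 further: slope of fluorescence scaled to starting intensity during 10 to 20 s after thallium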
Target sequence (Q9H2X9 whole entry, looked up): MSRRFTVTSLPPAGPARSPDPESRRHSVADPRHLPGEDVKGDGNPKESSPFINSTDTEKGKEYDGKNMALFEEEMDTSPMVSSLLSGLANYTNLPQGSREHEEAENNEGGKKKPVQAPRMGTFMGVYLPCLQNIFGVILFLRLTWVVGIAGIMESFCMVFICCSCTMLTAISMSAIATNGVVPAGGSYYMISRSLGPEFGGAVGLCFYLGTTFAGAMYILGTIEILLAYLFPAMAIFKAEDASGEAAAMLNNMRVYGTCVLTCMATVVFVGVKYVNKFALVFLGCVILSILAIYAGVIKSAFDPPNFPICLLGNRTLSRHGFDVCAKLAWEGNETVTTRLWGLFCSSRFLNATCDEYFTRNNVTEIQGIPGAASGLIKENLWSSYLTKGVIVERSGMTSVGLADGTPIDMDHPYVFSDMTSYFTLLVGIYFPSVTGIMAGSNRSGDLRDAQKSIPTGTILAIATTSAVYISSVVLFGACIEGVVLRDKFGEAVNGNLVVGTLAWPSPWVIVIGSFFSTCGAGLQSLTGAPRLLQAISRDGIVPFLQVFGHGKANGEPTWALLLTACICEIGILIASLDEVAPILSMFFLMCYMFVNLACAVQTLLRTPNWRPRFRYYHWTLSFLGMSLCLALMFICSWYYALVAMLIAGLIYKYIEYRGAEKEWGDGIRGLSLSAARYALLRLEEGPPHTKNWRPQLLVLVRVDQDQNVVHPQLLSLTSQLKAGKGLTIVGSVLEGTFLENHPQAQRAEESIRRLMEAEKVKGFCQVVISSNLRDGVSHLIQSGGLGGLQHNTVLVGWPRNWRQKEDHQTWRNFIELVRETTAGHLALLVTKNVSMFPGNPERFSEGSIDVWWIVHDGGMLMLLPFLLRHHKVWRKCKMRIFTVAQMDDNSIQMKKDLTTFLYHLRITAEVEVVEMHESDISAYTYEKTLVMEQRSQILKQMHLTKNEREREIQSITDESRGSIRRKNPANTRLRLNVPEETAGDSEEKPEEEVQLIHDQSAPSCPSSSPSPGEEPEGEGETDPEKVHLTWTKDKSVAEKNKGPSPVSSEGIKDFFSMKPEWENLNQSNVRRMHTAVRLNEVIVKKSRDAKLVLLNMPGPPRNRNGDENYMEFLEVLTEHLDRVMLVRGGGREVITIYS
ROMK hit retest = confirmation of human ROMK potassium channel modulators | AID 1917 | normalized thallium flux (F/F0 slope) at 10 µM | shares compounds with ROMK primary | 3,000 compounds, 54% hits | ROMK thallium flux, fluorescence ratio; hits give low values;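 active means Flux at 10 µM at least 3 SD below or above vehicle control mean in one or both replicates; inconclusive means no clear call, values can overlap the other calls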
* hit, by the source's call; i = inactive; ? = inconclusive; · = no result shown.

SMILES	Dynein transport	Redox H2O2 prof	Autophagy HCS	ROMK primary	Cl transport mod	ROMK hit retest
CCOC(=O)c1cnc2ccc(OC)cc2c1NCCc1ccc(OC)c(OC)c1	-0.204	-0.8	i	-4.12*	0.517	0.0552*
N#C/C(=C(/O)c1cc2ccccc2o1)c1nc2ccccc2s1	1.38	·	·	·	-2.82	0.0582*
O=C(Nc1ccc(S(=O)(=O)Nc2nccs2)cc1)c1cc(-c2ccccc2Cl)nc2ccccc12	0.9	-8.4	i	4.25*	2.54	0.0882
Cn1cnc2cc(NC(=O)c3ccc(Cl)cc3)ccc21	-0.306	-0.7	·	·	-0.0501	0.0819
CC1(C)[C@@H](O)CC[C@]2(C)C3C(O)C=C4[C@H]5C[C@@](C)(C(=O)O)CC[C@]5(C)CC[C@]4(C)[C@]3(C)CC[C@@H]12 (stereo partly specified)	0.315	·	·	·	-0.604	0.086
CS(=O)(=O)N1CCc2cc(C(=O)N3CCCC3)ccc21	-1.39	-0.2	i	-0.259	0.267	·
Cc1nnc2sc(-c3cccc4ccccc34)nn12	3.11	0.3	i	-5.2*	-0.453	0.0538*
Cc1nc2ccccc2nc(=O)c1NNc1ccccc1	-0.29	-0.2	i	6.37*	-2.3	?
COc1ccc(C)cc1N(C(=O)c1ccccc1F)c1nc2ccccc2s1	0.173	0.4	i	-2.5*	-0.102	0.0746
CCOC(=O)C1(Cc2ccccc2)CCCN(Cc2ccc(OCC)c(CO)c2)C1 (stereo unspecified)	0.13	0.1	i	-0.335	·	·
COc1ccccc1N(C(=O)c1snc(C(N)=O)c1N)C(C(=O)NCCC(C)C)c1ccco1 (stereo unspecified)	0.379	0.8	i	-1.11	0.0336	·
CC(=O)Nc1ccc(N(C(=O)CNC(=O)c2ccco2)C(C(=O)NCc2ccco2)c2ccccc2F)cc1 (stereo unspecified)	-0.0883	-1.1	i	-0.129	0.101	·
CCOC(=O)c1ccccc1NC(=O)Cn1c(-c2nonc2N)nc2ccccc21	1.22	-0.8	i	4.43*	-0.96	0.0869
CC(C)N(C(=O)Cn1cc(SCC(N)=O)c2ccccc21)C(C)C	-0.0749	-0.5	i	0.224	0.253	·
Cc1cc(C)nc(N/N=C/c2sccc2C)n1	0.243	-0.6	i	-18.9*	-0.183	0.0758
O=S(=O)(Nc1nc2ccccc2s1)c1ccc(Br)s1	-0.798	0.2	i	-3.18*	-1.74	0.0525*
Cc1cc(C(=O)Cn2nc(C(=O)O)c3ccccc3c2=O)c(C)n1CCc1ccc(Cl)cc1	0.19	-1.6	i	-0.11	-1.71	·
COc1cccc(OCCn2cccc2/C=C2/C(=N)N3OC(C)=CC3=NC2=O)c1	-0.288	0.9	i	-3.25*	-1.17	0.0768
COc1ccc(C2C(C#N)=C(N)Oc3cc(C)[nH]c(=O)c32)cc1OC (stereo unspecified)	-0.572	·	·	·	0.375	·
CCCn1c(=N)n(CC(O)COc2cccc(C)c2)c2ccccc21 (stereo unspecified)	-1.56	-0.3	i	-3.44*	·	0.0508*
COc1cc2oc3ccccc3c2cc1N(CC(=O)N(C)C)S(=O)(=O)c1ccccc1	0.559	0.1	i	-0.37	-0.64	·
CCc1nc(NC(C)(C)C)c2cnn(-c3ccccc3)c2n1	0.467	·	·	·	1.09	·
CCOC(=O)CNC(=O)c1ccc2[nH]c3ccccc3c2c1	2.44	-0.4	i	0.219	-1.84	·
COCCNC(=O)CSc1cc(=O)n(C)c2cc(Cl)ccc12	0.0282	-0.2	i	-9.77*	-1.64	0.0844
CCCCCc1cc(=O)oc2c(C(CCN3CCCC3)c3ccc(N(C)C)cc3)c(OC)cc(OC)c12 (stereo unspecified)	-5.25	·	·	·	0.854	?
SMILES	Dynein transport	Redox H2O2 prof	Autophagy HCS	ROMK primary	Cl transport mod	ROMK hit retest
CCN(CC)C(=O)Cn1cnc2ccccc2c1=O	0.193	0.6	i	-0.0493	-1.27	·
CCOc1ccc(NC(=O)Nc2cccnc2)cc1	-0.26	0.5	i	0.698	0.463	·
CS(=O)(=O)Nc1ccc(C(=O)Nc2ccccc2C(=O)N2CCCC2)cc1	-0.126	2.1	i	·	·	0.0801
CC1CCN(S(=O)(=O)c2cccc(C(=O)N(Cc3ccccc3)c3ccccn3)c2)CC1	0.054	-0.6	i	-3.99*	-1.02	0.0619*
COc1cccc(NC(=S)N(CCCN2CCC(C)CC2)Cc2cccs2)c1	-0.00522	-2.4	i	-3.45*	-0.369	0.0607*
CCCCCCCn1c(=N)n(CC(O)c2ccco2)c2ccccc21 (stereo unspecified)	-0.726	-0.7	i	-4.29*	0.0628	0.0609*
NCCCCCC(=O)N/N=C/c1coc2ccccc2c1=O	0.423	·	·	-1.09	-2.27	·
C=CCc1c(C)nc(N2CCSCC2)[nH]c1=O	-0.0397	·	·	0.0103	0.166	·
COC(=O)c1cnn(-c2ccccc2)c1-n1cccc1C=O	-0.248	-1.3	i	-5.74*	-0.13	0.0767
Cc1ccc(NC(=O)C2CCN(S(C)(=O)=O)CC2)cc1C	0.42	0.2	i	1.62*	0.0623	0.0766
COc1ccc(S(=O)(=O)Nc2ccc(O)c(Sc3ncn[nH]3)c2)cc1	-0.554	0.0	i	·	0.281	·
Cc1cc(C)nc(/N=C2\NC(=O)CC(C(=O)O)N2c2ccc(Cl)cc2)n1 (stereo unspecified)	0.5	-0.3	·	·	-0.417	0.0819
CN(C)CCCNC(=O)/C(=N\O)c1ccccc1	0.961	0.0	i	·	·	·
CC(C)(O)P(=O)(O)CCc1ccccc1	0.0916	·	·	-0.0181	-0.125	·
O=C(NC(=S)Nc1cccc(O)c1)c1ccco1	0.273	·	·	·	0.53	·
CCCOCCc1nnc(N)s1	0.313	·	·	·	-0.444	·
N=c1c2c(-c3ccccc3)c(-c3ccccc3)n(Cc3ccco3)c2ncn1CCCn1ccnc1	-0.286	0.3	i	-5.57*	1.83	0.0485*
CCCCn1c(=N)n(CC(O)COc2ccccc2)c2ccccc21 (stereo unspecified)	0.228	1.2	i	-3.67*	0.0299	?
Cc1nc2sccn2c(=O)c1Br	3.83	0.1	i	·	0.596	·
Cc1c(CCOC(=O)CC23CC4CC(CC(C)(C4)C2)C3)sc[n+]1CC(=O)c1ccccc1	-4.25	-0.6	i	-4.09*	0.514	0.0474*
O=C(COC(=O)c1nc(Cl)ccc1Cl)Nc1ccc2c(c1)OCO2	-0.57	-0.2	i	-1.7*	0.0395	0.0796
CCOC(=O)C1(CCOc2ccccc2)CCN(Cc2cccn2-c2ncccn2)CC1	-0.476	-0.5	i	-3.66*	·	?
